28 compounds from ChEMBL document CHEMBL4049453, “Discovery of Mixed Pharmacology Melanocortin-3 Agonists and Melanocortin-4 Receptor Tetrapeptide Antagonist Compounds (TACOs) Based on the Sequence Ac-Xaa1-Arg-(pI)DPhe-Xaa4-NH2” (J Med Chem, 2017) can be followed below.

Assay [1] has as its target Melanocortin receptor 4 (Mus musculus, UniProt P56450). Nature of the assay: Agonist activity at mouse MC4R expressed in HEK293 cells assessed as induction of cAMP accumulation up to 100 uM after 2 hrs by alpha screen assay relative to NDP-MSH. In kind it is cell-based. The following applies: read-out: Activity. On the technique in general: cAMP levels reflect the balance of adenylyl cyclase and phosphodiesterase activity.

Assay [2] concerns the target Melanocortin receptor 3 (Mus musculus) (UniProt P33033). Nature of the assay: Agonist activity at mouse MC3R expressed in HEK293 cells assessed as induction of cAMP accumulation up to 100 uM after 2 hrs by alpha screen assay relative to NDP-MSH. Format: functional, cell-based. In outline: (§1)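 HEK293 stably expressing mouse MC1R/MC3R/MC4R/MC5R (pCDNA3). Cells in stimulation buffer (HBSS, 0.5 mM IBMX, 5 mM HEPES, 0.1% BSA, pH 7.4) at 1000 cells/μL with anti-cAMP acceptor beads. Ligand given 10−4 to 10−10 M (or 10−6 to 10−12 M) for 2 h at RT in the dark, then donor beads/biotin-cAMP lysis mix for 2 h. AlphaScreen cAMP read-out, normalized to 10−6 M NDP-MSH as 100%.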

Assay [3] has as its target Melanocortin receptor 4 (Mus musculus) (UniProt P56450). Nature of the assay: Antagonist activity at mouse MC4R expressed in HEK293 cells assessed as inhibition of NDP-MSH induced-cAMP accumulation up to 10 uM after 2 hrs by alpha screen assay. In kind it is functional, cell-based. In outline:
(§2)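 mouse MC3R or MC4R in stably transfected HEK293 cells, AlphaScreen cAMP assay (IBMX stimulation buffer, 2 h RT incubation, then 2 h with donor-bead lysis mix). […] Run in triplicate.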

Assay [4] deals with Melanocortin receptor 3 (Mus musculus) (UniProt P33033). Nature of the assay: Antagonist activity at mouse MC3R expressed in HEK293 cells assessed as inhibition of NDP-MSH induced-cAMP accumulation up to 10 uM after 2 hrs by alpha screen assay. Format: functional, cell-based. In outline:
as §2

The target in assay [5] is Melanocyte-stimulating hormone receptor (Mus musculus) (UniProt Q01727). As to the kind of experiment: Agonist activity at mouse MC1R expressed in HEK293 cells assessed as induction of cAMP accumulation up to 100 uM after 2 hrs by alpha screen assay relative to NDP-MSH. Format: functional, cell-based. A digest of the protocol: as §1
Melanocyte-stimulating hormone receptor (Mus musculus), sequence (Q01727 whole entry, looked up): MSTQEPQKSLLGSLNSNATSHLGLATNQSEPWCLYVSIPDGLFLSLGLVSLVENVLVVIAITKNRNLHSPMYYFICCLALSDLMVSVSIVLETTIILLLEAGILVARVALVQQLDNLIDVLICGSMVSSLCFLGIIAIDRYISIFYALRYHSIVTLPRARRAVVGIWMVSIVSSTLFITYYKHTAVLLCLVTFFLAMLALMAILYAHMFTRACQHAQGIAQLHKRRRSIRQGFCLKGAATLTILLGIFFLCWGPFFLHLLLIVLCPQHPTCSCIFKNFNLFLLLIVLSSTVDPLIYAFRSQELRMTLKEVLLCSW

Each structure is given as a SMILES string. Calls of active or inactive are those of the source. The rule behind the calls is not given here. Non-standard residues stand in square brackets, D forms with d. Residues, ends and D or L forms follow the SMILES beside them. Bip = N[C@@H](Cc1ccc(-c2ccccc2)cc1)C(=O)O; dPhe(4-I) = N[C@H](Cc1ccc(I)cc1)C(=O)O; 2Nal = N[C@@H](Cc1ccc2ccccc2c1)C(=O)O; d2Nal = N[C@H](Cc1ccc2ccccc2c1)C(=O)O; Bta = N[C@@H](Cc1csc2ccccc12)C(=O)O

Melanocortin receptor 3 (Mus musculus), sequence (P33033 whole entry): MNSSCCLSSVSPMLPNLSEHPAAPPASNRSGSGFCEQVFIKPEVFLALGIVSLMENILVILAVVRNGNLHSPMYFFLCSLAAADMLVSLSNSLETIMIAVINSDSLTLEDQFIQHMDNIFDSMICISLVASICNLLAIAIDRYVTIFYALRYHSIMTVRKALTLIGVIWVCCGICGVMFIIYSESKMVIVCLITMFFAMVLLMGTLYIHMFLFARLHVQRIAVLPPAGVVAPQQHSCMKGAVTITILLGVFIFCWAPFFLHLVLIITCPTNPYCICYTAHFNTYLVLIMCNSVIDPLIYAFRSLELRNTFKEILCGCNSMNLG
Melanocortin receptor 4, sequence (P56450 whole entry): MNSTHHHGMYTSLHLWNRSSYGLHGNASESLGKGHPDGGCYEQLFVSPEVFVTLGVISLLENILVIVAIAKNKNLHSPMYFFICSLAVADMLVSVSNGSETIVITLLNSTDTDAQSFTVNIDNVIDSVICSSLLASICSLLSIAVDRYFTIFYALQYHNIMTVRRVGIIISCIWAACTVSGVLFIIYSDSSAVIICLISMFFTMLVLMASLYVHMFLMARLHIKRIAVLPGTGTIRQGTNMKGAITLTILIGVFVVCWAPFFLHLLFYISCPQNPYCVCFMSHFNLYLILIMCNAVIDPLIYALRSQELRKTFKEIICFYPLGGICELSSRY
Melanocortin receptor 4 (Mus musculus), sequence (P56450 whole entry): as above

As for `CC(=O)N[C@@H](CCCNC(=N)N)C(=O)N[C@@H](CCCNC(=N)N)C(=O)N[C@H](Cc1ccc(I)cc1)C(=O)N[C@@H](Cc1ccc2ccccc2c1)C(N)=O`, the Emax in assay [1] was less than 20%.
As for `CC(=O)N[C@@H](Cc1csc2ccccc12)C(=O)N[C@@H](CCCNC(=N)N)C(=O)N[C@H](Cc1ccc(I)cc1)C(=O)N[C@@H](Cc1ccc2ccccc2c1)C(N)=O`, in assay [1], the Emax is less than 20%. In assay [2], the Activity is less than 20%. Moreover, the inhibition result in assay [3] and in assay [4] was “inactive” each time.
Consider `CC(=O)N[C@@H](Cc1cnc[nH]1)C(=O)N[C@@H](CCCNC(=N)N)C(=O)N[C@H](Cc1ccc(I)cc1)C(=O)N[C@@H](Cc1ccc(-c2ccccc2)cc1)C(N)=O`, for which the inhibition result in assay [3] and in assay [4] was “inactive” throughout. The Activity in assay [5] was less than 20%.
In the case of `CC(=O)N[C@@H](Cc1ccc2ccccc2c1)C(=O)N[C@@H](CCCNC(=N)N)C(=O)N[C@H](Cc1ccc(I)cc1)C(=O)N[C@@H](Cc1csc2ccccc12)C(N)=O` (Ac-[2Nal]R[dPhe(4-I)][Bta]-NH2), the Emax in assay [1] was less than 20%.
Take `CC(=O)N[C@@H](Cc1ccc2ccccc2c1)C(=O)N[C@@H](CCCNC(=N)N)C(=O)N[C@H](Cc1ccc(I)cc1)C(=O)N[C@H](Cc1ccc2ccccc2c1)C(N)=O` (Ac-[2Nal]R[dPhe(4-I)][d2Nal]-NH2): in assay [1], the Emax is less than 20%. The inhibition result in assay [3] and in assay [4] was “inactive” in each case.
`CC(=O)N[C@@H](Cc1ccc(-c2ccccc2)cc1)C(=O)N[C@@H](CCCNC(=N)N)C(=O)N[C@H](Cc1ccc(I)cc1)C(=O)N[C@@H](Cc1ccc2ccccc2c1)C(N)=O` (Ac-[Bip]R[dPhe(4-I)][2Nal]-NH2): in assay [1], the Emax is less than 20%. For the same compound, in assay [2], the Activity was less than 20%. Besides, the inhibition entry in assay [3] and in assay [4] was “inactive” in each case.
As for `CC(=O)N[C@@H](Cc1ccc(-c2ccccc2)cc1)C(=O)N[C@@H](CCCNC(=N)N)C(=O)N[C@H](Cc1ccc(I)cc1)C(=O)N[C@@H](Cc1csc2ccccc12)C(N)=O` (Ac-[Bip]R[dPhe(4-I)][Bta]-NH2), the Emax in assay [1] was less than 20%. The inhibition entry in assay [3] was “inactive”.
On to `CC(=O)N[C@@H](Cc1ccc(-c2ccccc2)cc1)C(=O)N[C@@H](CCCNC(=N)N)C(=O)N[C@H](Cc1ccc(I)cc1)C(=O)N[C@H](Cc1ccc2ccccc2c1)C(N)=O` (Ac-[Bip]R[dPhe(4-I)][d2Nal]-NH2), for which the Emax in assay [1] is less than 20%. In addition, the inhibition result in assay [3] and in assay [4] was “inactive” throughout.
For `CC(=O)N[C@@H](Cc1csc2ccccc12)C(=O)N[C@@H](CCCNC(=N)N)C(=O)N[C@H](Cc1ccc(I)cc1)C(=O)N[C@@H](Cc1ccc(-c2ccccc2)cc1)C(N)=O` (Ac-[Bta]R[dPhe(4-I)][Bip]-NH2), the inhibition entry in assay [3] and in assay [4] was “inactive” throughout. Further, the Activity in assay [5] is less than 20%.
As to `CC(=O)N[C@@H](Cc1csc2ccccc12)C(=O)N[C@@H](CCCNC(=N)N)C(=O)N[C@H](Cc1ccc(I)cc1)C(=O)N[C@@H](Cc1csc2ccccc12)C(N)=O` (Ac-[Bta]R[dPhe(4-I)][Bta]-NH2), the Emax in assay [1] is less than 20%.
With `CC(=O)N[C@H](Cc1ccc2ccccc2c1)C(=O)N[C@@H](CCCNC(=N)N)C(=O)N[C@H](Cc1ccc(I)cc1)C(=O)N[C@@H](Cc1ccc(-c2ccccc2)cc1)C(N)=O` (Ac-[d2Nal]R[dPhe(4-I)][Bip]-NH2), the Activity in assay [5] was less than 20%.
Turning to `CC(=O)N[C@@H](Cc1ccc(-c2ccccc2)cc1)C(=O)N[C@@H](CCCNC(=N)N)C(=O)N[C@H](Cc1ccc(I)cc1)C(=O)N1Cc2ccccc2C[C@H]1C(N)=O` (HELM PEPTIDE1{[ac].[O=C([C@H](Cc1ccc(-c2ccccc2)cc1)N[*:1])[*:2]].R.[O=C([C@@H](Cc1ccc(I)cc1)N[*:1])[*:2]].[Tic].[am]}$$$$V2.0), in assay [1], the Emax was less than 20%.
With `CC(=O)N1Cc2ccccc2C[C@H]1C(=O)N[C@@H](CCCNC(=N)N)C(=O)N[C@H](Cc1ccc(I)cc1)C(=O)N[C@H](Cc1ccc2ccccc2c1)C(N)=O` (HELM PEPTIDE1{[ac].[Tic].R.[O=C([C@@H](Cc1ccc(I)cc1)N[*:1])[*:2]].[O=C([C@@H](Cc1ccc2ccccc2c1)N[*:1])[*:2]].[am]}$$$$V2.0), the inhibition entry in assay [3] and in assay [4] was “inactive” each time.
With `CC(=O)N1Cc2ccccc2C[C@H]1C(=O)N[C@@H](CCCNC(=N)N)C(=O)N[C@H](Cc1ccc(I)cc1)C(=O)N[C@@H](Cc1ccc2ccccc2c1)C(N)=O` (HELM PEPTIDE1{[ac].[Tic].R.[O=C([C@@H](Cc1ccc(I)cc1)N[*:1])[*:2]].[O=C([C@H](Cc1ccc2ccccc2c1)N[*:1])[*:2]].[am]}$$$$V2.0), the Emax in assay [1] was less than 20%. Further, the Activity in assay [2] is less than 20%. For the same compound, the inhibition entry in assay [4] is “inactive”.
For the compound `CC(=O)N1Cc2ccccc2C[C@H]1C(=O)N[C@@H](CCCNC(=N)N)C(=O)N[C@H](Cc1ccc(I)cc1)C(=O)N[C@@H](Cc1ccc(-c2ccccc2)cc1)C(N)=O` (HELM PEPTIDE1{[ac].[Tic].R.[O=C([C@@H](Cc1ccc(I)cc1)N[*:1])[*:2]].[O=C([C@H](Cc1ccc(-c2ccccc2)cc1)N[*:1])[*:2]].[am]}$$$$V2.0), the Emax in assay [1] is less than 20%. The Activity in assay [2] is less than 20%. In addition, the inhibition result in assay [3] and in assay [4] was “inactive” each time.
With `CC(=O)N1Cc2ccccc2C[C@H]1C(=O)N[C@@H](CCCNC(=N)N)C(=O)N[C@H](Cc1ccc(I)cc1)C(=O)N[C@@H](Cc1csc2ccccc12)C(N)=O` (HELM PEPTIDE1{[ac].[Tic].R.[O=C([C@@H](Cc1ccc(I)cc1)N[*:1])[*:2]].[O=C([C@H](Cc1csc2ccccc12)N[*:1])[*:2]].[am]}$$$$V2.0), the Emax in assay [1] was less than 20%.
With `CC(=O)NC(Cc1ccccc1)C(=O)N[C@@H](CCCNC(=N)N)C(=O)N[C@H](Cc1ccc(I)cc1)C(=O)N[C@@H](Cc1ccc2ccccc2c1)C(N)=O` (stereo in doubt), in assay [1], the Emax is less than 20%. Also, in assay [4], the inhibition result is “inactive”.
In the case of `CC(=O)N[C@@H](Cc1ccc(-c2ccccc2)cc1)C(=O)N[C@@H](CCCNC(=N)N)C(=O)N[C@H](Cc1ccc(I)cc1)C(=O)NC(Cc1ccccc1)C(N)=O` (stereo in doubt), the Emax in assay [1] is less than 20%. In addition, the inhibition result in assay [4] was “inactive”.
On to `CC(=O)N1Cc2ccccc2C[C@H]1C(=O)N[C@@H](CCCNC(=N)N)C(=O)N[C@H](Cc1ccc(I)cc1)C(=O)NC(Cc1ccccc1)C(N)=O` (stereo in doubt), for which, in assay [1], the Emax is less than 20%. For the same compound, in assay [2], the Activity was less than 20%. For the same compound, the inhibition result in assay [3] and in assay [4] was “inactive” each time.
As to `CC(=O)NC(Cc1ccccc1)C(=O)N[C@@H](CCCNC(=N)N)C(=O)N[C@H](Cc1ccc(I)cc1)C(=O)N[C@@H](Cc1ccc(-c2ccccc2)cc1)C(N)=O` (stereo in doubt), the Emax in assay [1] is less than 20%. Besides, the inhibition entry in assay [3] and in assay [4] was “inactive” in each case.
Take `CC(=O)NC(Cc1ccccc1)C(=O)N[C@@H](CCCNC(=N)N)C(=O)N[C@H](Cc1ccc(I)cc1)C(=O)N1Cc2ccccc2C[C@H]1C(N)=O` (stereo in doubt): the Emax in assay [1] was less than 20%.
For the compound `CC(=O)NC(Cc1ccccc1)C(=O)N[C@@H](CCCNC(=N)N)C(=O)N[C@H](Cc1ccc(I)cc1)C(=O)N[C@H](Cc1ccc2ccccc2c1)C(N)=O` (stereo in doubt), in assay [1], the Emax is less than 20%. Further, the inhibition result in assay [4] is “inactive”.
Regarding `CC(=O)N[C@@H](Cc1ccc2ccccc2c1)C(=O)N[C@@H](CCCNC(=N)N)C(=O)N[C@H](Cc1ccc(I)cc1)C(=O)NC(Cc1ccccc1)C(N)=O` (stereo in doubt), in assay [1], the Emax was less than 20%. Besides, the inhibition result in assay [3] and in assay [4] was “inactive” throughout.
In the case of `CC(=O)N[C@@H](Cc1cnc[nH]1)C(=O)N[C@@H](CCCNC(=N)N)C(=O)N[C@H](Cc1ccc(I)cc1)C(=O)NC(Cc1ccccc1)C(N)=O` (stereo in doubt), the Emax in assay [1] was less than 20%.
On the same count and under the same terms, the value for `CC(=O)NC(Cc1ccccc1)C(=O)N[C@@H](CCCNC(=N)N)C(=O)N[C@H](Cc1ccc(I)cc1)C(=O)N[C@@H](Cc1csc2ccccc12)C(N)=O` (stereo in doubt) was less than 20%.
For the compound `CC(=O)N[C@@H](Cc1csc2ccccc12)C(=O)N[C@@H](CCCNC(=N)N)C(=O)N[C@H](Cc1ccc(I)cc1)C(=O)NC(Cc1ccccc1)C(N)=O` (stereo in doubt), the Emax in assay [1] is less than 20%. In addition, the inhibition result in assay [3] and in assay [4] was “inactive” in each case.
For the compound `CC(=O)NC(Cc1ccccc1)C(=O)N[C@@H](CCCNC(=N)N)C(=O)N[C@H](Cc1ccc(I)cc1)C(=O)NC(Cc1ccccc1)C(N)=O` (stereo in doubt), in assay [1], the Emax is less than 20%. The inhibition entry in assay [3] and in assay [4] was “inactive” throughout.
For `CC(=O)N[C@@H](CCCNC(=N)N)C(=O)N[C@@H](CCCNC(=N)N)C(=O)N[C@H](Cc1ccc(I)cc1)C(=O)NC(Cc1ccccc1)C(N)=O` (stereo in doubt), the Emax in assay [1] is less than 20%.
